Assay results taken from ChEMBL document CHEMBL2010657, “Cytotoxic angucycline class glycosides from the deep sea actinomycete Streptomyces lusitanus SCSIO LR32” (J Nat Prod, 2012).

Key:
Type in all cases: functional, cell-based
[1] = system: B16; assay: Cytotoxicity against mouse B16 cells after 48 hrs by MTT assay; settings: B16, 48 h
Procedure, shortened: (§1)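 Cells grown in RPMI 1640 with 10% FBS at 37 °C, 5% CO2. Seeded at 2 × 10^3 cells/well and allowed 12 h before adding compounds in DMSO at various concentrations. After 48 h exposure, MTT (1 mg/mL in PBS) added for 4 h at 37 °C. Formazan dissolved in DMSO and read at A550. Viability taken as treated/untreated A550 × 100. IC50 reported. 5-FU and doxorubicin served as positive controls.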

[2] = system: HeLa; assay: Cytotoxicity against human HeLa cells after 48 hrs by MTT assay; procedure, shortened: as §1
[3] = system: SW1990; assay: Cytotoxicity against human SW1990 cells after 48 hrs by MTT assay; settings: SW1990, 48 h; procedure, shortened: as §1
[4] = system: NCI-H460; assay: Cytotoxicity against human NCI-H460 cells after 48 hrs by MTT assay; settings: NCI-H460, 48 h; procedure, shortened: as §1
[5] = system: HepG2; assay: Cytotoxicity against human HepG2 cells after 48 hrs by MTT assay; settings: HepG2, 48 h; procedure, shortened: as §1
[6] = system: MCF7; assay: Cytotoxicity against human MCF7 cells after 48 hrs by MTT assay; settings: MCF7, 48 h; procedure, shortened: as §1

Compound | IC50 [1] [µM] | IC50 [2] [µM] | IC50 [3] [µM] | IC50 [4] [µM] | IC50 [5] [µM] | IC50 [6] [µM]
COc1cccc2c1C(=O)c1c(O)c3c(c(O)c1C2=O)C[C@@](O)(C(=O)CO)C[C@@H]3O[C@H]1C[C@H](N)[C@H](O)[C@H](C)O1 [DOXORUBICIN] | 1.7 | 5.3 | > 100 | 11 | 7.1 | 6.9
O=c1[nH]cc(F)c(=O)[nH]1 [FLUOROURACIL] | 33 | 43 | 45 | 29 | 34 | 35
C[C@@H]1O[C@@H](O[C@H]2CC[C@H](O[C@H]3[C@H](O)C[C@H](c4ccc5c(c4O)C(=O)c4ccc(C[C@](C)(CC(=O)O)O[C@H]6CC[C@H](O[C@H]7CCC(=O)[C@H](C)O7)[C@H](C)O6)c(O)c4C5=O)O[C@@H]3C)O[C@H]2C)CCC1=O [GRINCAMYCIN B] | 2.1 | 6.4 | 11 | > 100 | 8.5 | 12
C[C@@H]1O[C@@H](O[C@H]2CC[C@H](O[C@H]3[C@H](O)C[C@H](c4ccc5c(c4O)C(=O)c4ccc(C[C@@](C)(O)CC(=O)O)c(O)c4C5=O)O[C@@H]3C)O[C@H]2C)CCC1=O [GRINCAMYCIN C] | > 100 | > 100 | 31 | > 100 | 31 | 11
C[C@@H]1O[C@@H](O[C@H]2CC[C@H](O[C@@](C)(CC(=O)O)Cc3ccc4c(c3O)C(=O)c3ccc([C@H]5C[C@H]6O[C@H]7CC(=O)[C@H](C)O[C@H]7O[C@@H]6[C@@H](C)O5)c(O)c3C4=O)O[C@H]2C)CCC1=O [GRINCAMYCIN D] | 9.7 | 12 | 22 | 30 | 9.7 | 6.1
C[C@@H]1O[C@@H](O[C@H]2CC[C@H](O[C@H]3[C@H](O)C[C@H](c4ccc5c(c4O)C(=O)c4cc6c(c(O)c4C5=O)C[C@@](C)(O[C@H]4CC[C@H](O[C@H]5CCC(=O)[C@H](C)O5)[C@H](C)O4)CC6=O)O[C@@H]3C)O[C@H]2C)CCC1=O [GRINCAMYCIN E] | 5.4 | 11 | 16 | > 100 | 11 | 8.7
C[C@@H]1O[C@@H](O[C@H]2CC[C@H](O[C@@H]3C[C@H](C4=Cc5c(-c6ccc(O)cc6)c(=O)oc6c7c(c(O)c(c56)C4=O)C=C[C@]4(O)C[C@@](C)(O[C@H]5CC[C@H](O[C@H]6CCC(=O)[C@H](C)O6)[C@H](C)O5)CC(=O)[C@]74O)O[C@H](C)[C@H]3O)O[C@H]2C)CCC1=O [GRINCAMYCIN F] | > 100 | > 100 | > 100 | > 100 | > 100 | > 100
C[C@@H]1O[C@@H](O[C@H]2CC[C@H](O[C@H]3[C@H](O)C[C@H](c4ccc5c(c4O)C(=O)C4=C(C5=O)[C@@]5(O)C(=O)C[C@](C)(O[C@H]6CC[C@H](O[C@H]7CCC(=O)[C@H](C)O7)[C@H](C)O6)C[C@@]5(O)C=C4)O[C@@H]3C)O[C@H]2C)CCC1=O [GRINCAMYCIN] | 1.1 | 5.3 | 6.4 | 11 | 5.3 | 2.1
